Compounds with a hit are over-represented: about 0.85% of the library has one in this group of screens.
OXTR potentiator = potentiators of human oxytocin receptor. P30559. CHO-OTR cells, Fluo-8 calcium fluorescence, potentiator mode; 0% = oxytocin EC15, 100% = EC100. activation, % at 3 µM. 0.061% of 320,000 active. AID 2445;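 active means activation above that plate's cutoff, the mean activation of tested compounds plus 3 SD, cut at about 6.6% in these data, passing the limit was not always enough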
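assay system = CHO-OTR cells, human receptor | schedule = compound 6 min at room temperature before oxytocin, 100 s read | detection = Fluo-8 intracellular calcium fluorescence, ex 470-495, em 515-575 nm | evaluation = normalized max/min fluorescence ratio, % activation | control set = EC15 oxytocin alone as 0%, 75 nM oxytocin (EC100) as 100%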
CRFBP-R2 agonist = agonists of human CRF-binding protein/CRF-R2 receptor complex | HEK293 CRF-R2/CRF-BP, calcium dye fluorescence (FLIPR); percent of saturating CRF peptide response | 0.46% of 350,000 active | activation, % at 13.2 µM;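 active means activation of at least 50%, plus an integration ratio under a set limit after plate pattern correction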
OXTR ag = activates the human oxytocin receptor; 0.32% of 320,000 active; CHO-OTR cells, Fluo-8 calcium fluorescence; normalized: DMSO 0%, oxytocin 100%; activation, % at 3 µM; P30559;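 active means activation above the mean of all tested compounds plus 3 SD, cutoff set per screening run, cut at about 20% in these data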;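 further: peak over basal fluorescence ratio from a 100 s FLIPR kinetic read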
zfTRPN1 agonist = activates the zebrafish TRPN1 channel | 0.18% of 220,000 active | HEK293 zebrafish TRPN1-YFP, Fluo-8 calcium fluorescence; 100% = response to 87 µM carbachol | activation, % at 3 µM;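 active means activation above its plate's cutoff, the mean activation of test wells on that plate plus 3 SD, cut at about 19% in these data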
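Material – zebrafish TRPN1-YFP in HEK293 cells · Doses – 3 µM single point · Schedule – dye 1 h 37 °C plus 30 min RT · Signal – Fluo-8 calcium fluorescence, excitation 470-495 nm, emission 515-575 nm · Read-out – % activation versus carbachol response · Control set – carbachol high, DMSO low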
V1aR counter = V1a receptor agonism, counter-screen for OXTR agonists | CHO-V1R cells, Fluo-8 calcium fluorescence, agonist mode; 0% DMSO, 100% 3 nM vasopressin | P37288 | 0.25% of 320,000 active | AID 2797 | activation, % at 3 µM;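 active means activation above the mean activation of all tested compounds plus 3 SD, per screening run, cut at about 20% in these data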;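 further: signal is peak over basal fluorescence ratio across a 100 second FLIPR read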
TRPML3 ag = activates the human TRPML3 channel | HEK293 TRPML3-YFP, Fluo-8 calcium fluorescence; 100% = the carbachol control signal | 0.29% of 220,000 active | AID 1448 | Q8TDD5 | activation, % at 3 µM;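 active means activation above its plate's cutoff, the mean activation of the plate's test wells plus 3 SD, cut at about 12% in these data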
Target sequence (Q8TDD5 whole entry, looked up): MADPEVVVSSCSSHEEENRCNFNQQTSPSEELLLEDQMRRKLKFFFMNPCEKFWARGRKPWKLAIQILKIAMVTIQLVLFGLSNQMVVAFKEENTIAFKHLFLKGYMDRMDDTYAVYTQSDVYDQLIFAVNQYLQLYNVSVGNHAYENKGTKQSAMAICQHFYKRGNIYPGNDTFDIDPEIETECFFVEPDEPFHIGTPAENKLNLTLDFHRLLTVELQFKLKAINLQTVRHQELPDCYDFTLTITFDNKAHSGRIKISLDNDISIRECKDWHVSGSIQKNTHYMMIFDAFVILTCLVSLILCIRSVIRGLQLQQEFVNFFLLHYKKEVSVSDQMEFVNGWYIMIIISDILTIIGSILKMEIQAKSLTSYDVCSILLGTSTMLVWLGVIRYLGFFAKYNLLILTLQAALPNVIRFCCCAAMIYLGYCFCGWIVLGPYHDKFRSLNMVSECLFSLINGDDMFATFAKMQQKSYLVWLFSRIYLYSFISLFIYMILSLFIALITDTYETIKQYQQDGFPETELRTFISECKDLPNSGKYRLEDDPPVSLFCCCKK
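system = HEK293 cells stably carrying human TRPML3-YFP | doses = one concentration, 3 µM nominal, 0.3% DMSO | timing = dye loading 1 h 37 °C then 30 min ambient, 125 s read | detection = Fluo-8 calcium dye fluorescence, ex 470-495, em 515-575 nm | benchmarks = high control carbachol 87 µM, low control DMSO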
V1R ag confirm = confirmation of human vasopressin V1a receptor agonists; activation, % at 3 µM; 20% of 180 active; AID 434964; CHO-V1R cells, Fluo-8 calcium fluorescence, agonist; shares compounds with V1aR counter;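 active means average activation exceeds primary screen hit cutoff, cut at about 21% in these data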;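 further: peak over basal fluorescence ratio during a 100 s FLIPR read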
OXTR ag counter = activates oxytocin receptor in V1a agonist counter-screen; AID 434969; activation, % at 3 µM; CHO-OTR cells, Fluo-8 calcium fluorescence; 10% of 180 active; shares compounds with V1aR counter;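 active means mean activation over three repeats above the cutoff from the earlier oxytocin receptor agonist screen, cut at about 20% in these data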;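 further: peak over minimum fluorescence ratio within a 100 second FLIPR read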
A number is an active result; - = inactive; . = no result shown.

SMILES	OXTR potentiator	CRFBP-R2 agonist	OXTR ag	zfTRPN1 agonist	V1aR counter	TRPML3 ag	V1R ag confirm	OXTR ag counter
COc1ccc(NC(=O)CSc2nc3nc(C)cc(C)c3c(=O)[nH]2)cc1	-	-	-	.	23	.	-	-
Cc1nn(Cc2c(Cl)cccc2Cl)c(C)c1NC(=O)c1cc(C(C)C)on1	-	-	-	-	27	-	-	-
COc1ccc2nc(NC(=O)Cc3ccc(OC)c(S(=O)(=O)N4CCOCC4)c3)sc2c1	-	-	-	-	23	-	-	-
COC(=O)c1cc(CNC(=O)c2ccc(S(=O)(=O)N(C)c3ccccc3)cc2)ccc1OC	-	-	-	.	24	.	-	-
CN1CCN(S(=O)(=O)c2cccc(C(=O)Nc3ccc(Br)cc3Br)c2)CC1	-	-	-	.	-	.	.	.
COc1ccc(/C=C2/C(=O)C(C)(C(C)C)CCC2C)cc1 (configuration not stated)	-	-	-	.	20	.	-	-
Oc1ccc(Cl)cc1C=Nc1ccc2c3c(cccc13)CC2	-	-	-	-	51	-	-	-
CNS(=O)(=O)c1cc(N(C)S(=O)(=O)c2ccc(C)cc2)c(C)cc1C	-	-	-	-	-	-	.	.
Cc1ccc(S(=O)(=O)N2c3ccccc3-c3c(ssc3=S)C2(C)C)cc1	-	-	-	-	-	-	.	.
CCC1CCCCN1CCCNC(=O)CSc1nc2nc(C)c(Cc3ccc(C)cc3)c(C)n2n1 (configuration not stated)	-	-	-	.	-	.	.	.
COc1cccc(N2CCN(c3ccc(S(=O)(=O)N4CCN(C)CC4)cc3[N+](=O)[O-])CC2)c1	-	-	-	.	21	.	-	-
CC(=O)Nc1ccc(N2CCN(c3ccc(C(F)(F)F)cn3)CC2)nc1	-	-	-	-	25	-	-	-
Cc1ccc(-c2ccc(=O)n(Cc3ccc(F)cc3)n2)cc1	-	-	-	.	22	.	-	-
COc1ccc(NC(=O)COC(=O)c2c(NC(C)=O)sc(C)c2C)cc1	.	-	.	.	.	.	.	.
CC1=C2C3OC(=O)C(C)C3CCC2(C)C=CC1=NO (configuration not stated)	.	-	.	.	.	.	.	.
COC(=O)C1Cc2c([nH]c3ccccc23)C2(CCN(Cc3ccccc3)CC2)N1 (configuration not stated)	-	-	-	.	-	.	.	.
O=C1NCC(c2ccccc2)C1C(=O)N/N=C\c1ccc(-c2ccc(Cl)c(Cl)c2)o1 (configuration not stated)	-	-	-	-	-	-	.	.
N#Cc1ccc(-c2nc3ccc(Br)cc3c(=O)n2O)cc1	-	-	-	.	-	.	.	.
COc1ccccc1C(CNc1nc(C(F)(F)F)nc2ccccc12)N(C)C (configuration not stated)	-	-	-	.	-	.	.	.
CCSc1nnc(N2C(=O)C(O)=C(C(=O)c3ccco3)C2c2cccc(OC)c2)s1 (configuration not stated)	-	-	-	.	31	.	-	-
CSc1nnc(N2C(=O)C(O)=C(C(=O)c3ccco3)C2c2ccc(F)cc2)s1 (configuration not stated)	-	-	-	.	33	.	-	-
COc1ccccc1OCC(=O)Nc1ccncc1	-	-	-	.	-	.	.	.
COc1ccc(C(=O)O)cc1S(=O)(=O)N(CCc1ccccc1)Cc1ccccc1	-	-	-	-	25	-	-	-
COC(=O)C(NC(=O)c1ccccc1Cl)(Nc1ncc(S(=O)(=O)c2ccc([N+](=O)[O-])cc2)s1)C(F)(F)F (configuration not stated)	-	-	-	-	28	-	-	-
Nc1ccccc1CCc1ccccc1N	.	-	.	.	.	.	.	.
SMILES	OXTR potentiator	CRFBP-R2 agonist	OXTR ag	zfTRPN1 agonist	V1aR counter	TRPML3 ag	V1R ag confirm	OXTR ag counter
c1ccc2c(OCCCN3CCCCCC3)cccc2c1	-	-	-	.	-	.	.	.
O=C(NNC1=C(C(=O)C(F)(F)F)CCC1)c1ccccc1O	-	-	-	-	-	-	.	.
O=C(Nc1ccc(N2CCOCC2)cc1)Nc1ccc(Cl)c(Cl)c1	-	-	-	-	21	-	-	-
CCCCCC(O)(c1ccc(OC)cc1)C(CN1CCOCC1)c1ccccc1 (configuration not stated)	-	-	-	.	24	.	-	-
O=C1/C(=C/c2ccc(O)c(O)c2)SC(=S)N1Nc1ccccc1	.	-	.	-	.	-	.	.
CCOc1ccc(NC(=O)Cn2sc3nc(C)cc(C)c3c2=O)cc1	-	-	-	-	-	-	.	.
Cc1ccc(C2/C(=C(/O)c3ccc4c(c3)CC(C)O4)C(=O)C(=O)N2CCCn2ccnc2)cc1 (configuration not stated)	-	-	-	.	-	.	.	.
O=C(c1ccccc1NS(=O)(=O)c1ccc(F)cc1)N1CCc2ccccc21	-	-	-	-	24	-	-	-
N#C/C(=C(/O)CSc1ccccn1)c1nc2ccccc2s1	-	-	-	-	27	-	-	-
COc1ccc(Nc2cc(C(=O)NCCCOC(C)C)c3ccccc3n2)c(OC)c1	-	-	-	.	25	.	-	-
CC1=NN(c2ccc(Cl)cc2)C(=O)C1C(c1cccc(O)c1)c1c(C)[nH]n(-c2ccc(Cl)cc2)c1=O (configuration not stated)	-	-	-	-	20	-	-	-
Cc1ccc(SC/C(O)=C(\C#N)c2nc3ccccc3s2)cc1	-	-	-	-	-	-	.	.
O=C(COC(=O)c1ccccc1)Nc1ncc([N+](=O)[O-])s1	-	-	-	.	-	.	.	.
CCC1CCCCN1CCCNC(=O)c1ccc(N2CCOCC2)c(NS(=O)(=O)c2ccc(OC)cc2)c1 (configuration not stated)	-	-	-	-	21	-	-	-
CCOc1c(OC(C)=O)ccc(/C=C/c2ccc3cccc(OC(C)=O)c3n2)c1[N+](=O)[O-]	-	-	-	-	-	-	.	.
CCOC(=O)c1c(C)oc2ccc(O)c(CN(C)C)c12	-	-	-	-	-	-	.	.
Cc1c(NC(=O)CSc2ccccc2C(=O)Nc2cccnc2)c(=O)n(-c2ccccc2)n1C	-	-	-	-	31	-	-	-
COc1cccc(C(=O)Oc2cc(N)n(S(=O)(=O)c3ccc(C)cc3)n2)c1OC	-	-	-	-	28	-	-	-
COC(=O)C1CCN(C(=O)COC(=O)CNC(=O)c2ccc(Cl)cc2Cl)CC1	-	-	-	.	-	.	.	.
COc1cc(/C=C2/SC(=Nc3ccc(O)cc3)NC2=O)cc(OC)c1O	-	-	-	-	-	-	.	.
CC[N+]1=C(C)C(C)(C)c2cc(C)ccc21	-	-	-	-	23	-	-	-
CC12CCC3C(CCC4CC(O)CCC43C)C1CC(O)C2 (configuration not stated)	.	-	.	.	.	.	.	.
CCCCCCCCCCCCOC(=O)C[N+](C)(C)C	-	-	-	-	26	-	-	-

Assay outcomes from PubChem BioAssay.
